# From article PMC3880617 (Journal of medicinal chemistry, 2013)
# Key:
# plasmid (pBR322) DNA = assay: Electrophoresis mobility shift assay with plasmid DNA; format: binding; settings: metal/DNAbp ratios 0.25-2.0; 37 °C, 20 h
# In short: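 Supercoiled pBR322 (20 μg/mL) in 5 mM Tris/HCl, 50 mM NaClO4, pH 7.39, incubated with test compound at […] metal complex:DNAbp ratios for 20 h at 37 °C in the dark. Untreated DNA and cisplatin-DNA were the controls. Samples were run on 1% agarose in TAE for 1.5 h at 80 V and stained with GelRed for 30 min. Read-out: ratio at which the two plasmid forms coalesce.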
# [1] = tested on: human ovarian cancer A2780 cell line; settings: read-out: IC50 A2780; cisplatin dissolved in H2O; ref [18]; cited from earlier work
# [2] = tested on: A2780cisR (cisplatin resistant variant of A2780); settings: read-out: IC50 A2780cisR; cisplatin dissolved in H2O; ref [18]; cited from earlier work
# [3] = tested on: human breast cancer cell line MCF7; settings: read-out: IC50 MCF7; cisplatin dissolved in H2O; ref [18]; cited from earlier work
# [4] = tested on: non-tumorigenic human embryonic kidney cells HEK293T; settings: read-out: IC50 HEK-293T; cisplatin dissolved in H2O; ref [18]; cited from earlier work
# [5] = Stability in solution by 31P{1H} NMR in deuterated solvents; format: physicochemical
half-life in d6-DMSO solution [5],Compound,effect on electrophoretic mobility of pBR322 plasmid forms (plasmid (pBR322) DNA),IC50 [1] [µM],IC50 [2] [µM],IC50 [3] [µM],IC50 [4] [µM]
,N.N.[Cl][Pt][Cl] [cisplatin],decrease in mobility of the CCC form and an increase in mobility of the OC form,1.9 ± 0.6,35 ± 7,20 ± 3,11 ± 2.9
weeks,[{Cp-P(Ph2)=NH-Ph}2Fe](AuCl4)2 [compound 4],,,,,
